Calls of active or inactive are those of the source. The calls are words filed in the database; no cut-off is given here.
Legend:
Histone deacetylase = experiment: Inhibition of HDAC in human HeLa cell nuclear extract using Boc-Lys(acetyl)-AMC as substrate preincubated with enzyme for 5 mins prior to substrate addition measured after 30 mins by fluorescence assay; type: protein assay
U-937 [1] = experiment: Inhibition of human U937 cell proliferation after 48 hrs by MTT assay; type: functional, cell-based; settings: U-937, 48 h
[2] = Inhibition of human ES2 cell proliferation after 48 hrs by MTT assay; type: functional, cell-based; settings: ES-2, 48 h
HCT-116 = experiment: Inhibition of human HCT116 cell proliferation after 48 hrs by MTT assay; type: functional, cell-based; settings: HCT-116, 48 h
MDA-MB-231 [3] = experiment: Increase in histone H4 acetylation in human MDA-MB-231 cells at 1 uM after 3 to 24 hrs by Western blot analysis; type: functional, cell-based
Method in brief: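 MDA-MB-231 cells were exposed at 1 μM for 3 h and 24 h. Lysates were immunoblotted for acetylated histone H4, with β-actin as the loading control.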

Mus musculus [4] = experiment: Toxicity in athymic nude mouse xenografted with human U937 cells assessed as body weight loss at 60 mg/kg/day, po administered 10 days after tumor inoculation for 3 weeks; type: organism-based, U-937; design: route oral; settings: in vivo
MDA-MB-231 [5] = experiment: cells; type: functional, cell-based; settings: Homo sapiens, MDA-MB-231, 48 h
Mus musculus [6] = experiment: Toxicity in athymic nude mouse xenografted with human U937 cells assessed as spleen injury at 60 mg/kg/day, po administered 10 days after tumor inoculation for 3 weeks; type: organism-based, U-937; design: route oral; settings: in vivo
A549 = experiment: Inhibition of human A549 cell proliferation after 48 hrs by MTT assay; type: functional, cell-based; settings: A549, 48 h
PC-3 = experiment: Inhibition of human PC3 cell proliferation after 48 hrs by MTT assay; type: functional, cell-based; settings: PC-3, 48 h
U-937 [7] = experiment: Antitumor activity against human U937 cells xenografted in athymic nude mouse assessed as T/C ratio at 60 mg/kg/day, po administered 10 days after tumor inoculation for 3 weeks; type: functional
Method in brief: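 U937 cells implanted in nude mice, seven per group; oral dosing with a positive-control group run alongside. Tumour growth was followed as a growth curve, data given as mean ± SD; efficacy was expressed as tumour growth inhibition and relative increment ratio.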

Mus musculus [8] = experiment: Toxicity in athymic nude mouse xenografted with human U937 cells assessed as liver injury at 60 mg/kg/day, po administered 10 days after tumor inoculation for 3 weeks; type: organism-based, U-937; design: route oral; settings: in vivo
U-937 [9] = experiment: Antitumor activity against human U937 cells xenografted in athymic nude mouse assessed as tumor growth inhibition at 60 mg/kg/day, po administered 10 days after tumor inoculation for 3 weeks measured every three days by vernier caliper; type: functional; settings: read-out: TGI
Method in brief: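 U937 xenografts in nude mice, seven per group, with oral dosing and a reference agent as positive control. Tumour growth was followed as a growth curve, and the data are given as mean ± SD.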

U-937 [10] = experiment: Antitumor activity against human U937 cells xenografted in athymic nude mouse assessed as tumor growth inhibition at 20 mg/kg/day, po administered 10 days after tumor inoculation for 3 weeks measured every three days by vernier caliper; type: functional; settings: read-out: TGI
Method in brief: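 U937 xenografts in nude mice, seven mice per group. Tamibarotene served as the positive control. Growth curves of the implanted tumours were followed over the treatment period and reported as mean ± SD.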

U-937 [11] = experiment: Antitumor activity against human U937 cells xenografted in athymic nude mouse assessed as T/C ratio at 20 mg/kg/day, po administered 10 days after tumor inoculation for 3 weeks; type: functional

COc1cc(/C=C/C(=O)NO)ccc1OC[C@@H](N)Cc1c[nH]c2ccccc12.Cl
IC50 (Histone deacetylase): 2.91 µM

COc1cc(/C=C/C(=O)NO)ccc1OC[C@H](Cc1c[nH]c2ccccc12)NC(=O)[C@@H](NC(=O)OC(C)(C)C)C(C)C
IC50 (Histone deacetylase): 0.43 µM

COc1cc(/C=C/C(=O)NO)ccc1OC[C@H](Cc1c[nH]c2ccccc12)NC(=O)C1CCN(C(=O)OC(C)(C)C)CC1
IC50 (Histone deacetylase): 1.12 µM

O=C(CCCCCCC(=O)Nc1ccccc1)NO [VORINOSTAT]
IC50 (U-937 [1]): 2.3 µM
IC50 [2]: 12.7 µM

COc1cc(/C=C/C(=O)NO)ccc1OC[C@H](Cc1c[nH]c2ccccc12)NC(=O)[C@H](CCCCNC(=O)OC(C)(C)C)NC(=O)OC(C)(C)C
IC50 (Histone deacetylase): 1.17 µM

CCCC(CCC)C(=O)N[C@H](COc1ccc(/C=C/C(=O)NO)cc1OC)Cc1c[nH]c2ccccc12
IC50 (HCT-116): 5.5 µM
Activity (MDA-MB-231 [3]): Active
Activity (Mus musculus [4]): Non-toxic
IC50 (MDA-MB-231 [5]): 3.1 µM
Activity (Mus musculus [6]): Non-toxic
IC50 (A549): 4.4 µM
IC50 (PC-3): 3.7 µM
Activity (U-937 [7]): 42%
IC50 (U-937 [1]): 1.8 µM
Activity (Mus musculus [8]): Non-toxic
IC50 [2]: 5.4 µM
inhibition in vivo at 60 mg/kg/day (U-937 [9]): 53%

CC1(C)CCC(C)(C)c2cc(NC(=O)c3ccc(C(=O)O)cc3)ccc21 [TAMIBAROTENE]
inhibition in vivo at 20 mg/kg/day (U-937 [10]): 33%
Activity (U-937 [11]): 85%

COc1cc(/C=C/C(=O)NO)ccc1OC[C@H](Cc1c[nH]c2ccccc12)NC(=O)[C@H](CO)NC(=O)OC(C)(C)C
IC50 (HCT-116): 9.4 µM
IC50 (MDA-MB-231 [5]): 11.7 µM
IC50 (A549): 13.5 µM
IC50 (PC-3): 8.2 µM
IC50 (Histone deacetylase): 0.14 µM
IC50 (U-937 [1]): 3.9 µM
IC50 [2]: 9.5 µM

COc1cc(/C=C/C(=O)NO)ccc1OC[C@H](Cc1c[nH]c2ccccc12)NC(=O)[C@H](CCSC)NC(=O)OC(C)(C)C
IC50 (HCT-116): 5.9 µM
IC50 (MDA-MB-231 [5]): 6.8 µM
IC50 (A549): 1.6 µM
IC50 (PC-3): 5.8 µM
IC50 (Histone deacetylase): 0.18 µM
IC50 (U-937 [1]): 2.2 µM
IC50 [2]: 4.4 µM

COc1cc(/C=C/C(=O)NO)ccc1OC[C@H](Cc1c[nH]c2ccccc12)NC(=O)CNC(=O)OC(C)(C)C
IC50 (HCT-116): 6 µM
IC50 (MDA-MB-231 [5]): 7.2 µM
IC50 (A549): 11.8 µM
IC50 (PC-3): 10.5 µM
IC50 (Histone deacetylase): 0.17 µM
IC50 (U-937 [1]): 3.1 µM
IC50 [2]: 29.2 µM

COc1cc(/C=C/C(=O)NO)ccc1OC[C@H](Cc1c[nH]c2ccccc12)NC(=O)[C@H](CC(C)C)NC(=O)OC(C)(C)C
IC50 (Histone deacetylase): 0.57 µM

COc1cc(/C=C/C(=O)NO)ccc1OC[C@H](Cc1c[nH]c2ccccc12)NC(=O)[C@@H](NC(=O)OC(C)(C)C)[C@@H](C)O
IC50 (HCT-116): 2.4 µM
IC50 (MDA-MB-231 [5]): 7.2 µM
IC50 (A549): 7 µM
IC50 (PC-3): 5.4 µM
IC50 (Histone deacetylase): 0.18 µM
IC50 (U-937 [1]): 2.7 µM
IC50 [2]: 8.9 µM

COc1cc(CCC(=O)NO)ccc1OC[C@H](Cc1c[nH]c2ccccc12)NC(=O)OC(C)(C)C
IC50 (Histone deacetylase): 2.09 µM

COc1cc(/C=C/C(=O)NO)ccc1OC[C@H](Cc1c[nH]c2ccccc12)NC(=O)[C@@H]1CCCN1C(=O)OC(C)(C)C
IC50 (Histone deacetylase): 0.43 µM

COc1cc(/C=C/C(=O)NO)ccc1OC[C@H](Cc1c[nH]c2ccccc12)NC(=O)c1ccc(NC(=O)OC(C)(C)C)cc1
IC50 (Histone deacetylase): 0.73 µM

COc1cc(/C=C/C(=O)NO)ccc1OC[C@H](Cc1c[nH]c2ccccc12)NC(=O)[C@@H]1CC2(CN1C(=O)OC(C)(C)C)SCCS2
IC50 (Histone deacetylase): 0.8 µM

COc1cc(/C=C/C(=O)NO)ccc1OC[C@H](Cc1c[nH]c2ccccc12)NS(=O)(=O)c1ccc(NC(C)=O)cc1
IC50 (Histone deacetylase): 0.71 µM

COc1cc(/C=C/C(=O)NO)ccc1OC[C@H](Cc1c[nH]c2ccccc12)NC(=O)OC(C)(C)C
IC50 (Histone deacetylase): 0.65 µM

COc1cc(/C=C/C(=O)NO)ccc1OC[C@H](Cc1c[nH]c2ccccc12)NC(=O)[C@H](Cc1c[nH]c2ccccc12)NC(=O)OC(C)(C)C
IC50 (Histone deacetylase): 0.49 µM

COc1cc(/C=C/C(=O)NO)ccc1OC[C@H](Cc1c[nH]c2ccccc12)NC(=O)[C@H](C)NC(=O)OC(C)(C)C
IC50 (HCT-116): 3.8 µM
IC50 (MDA-MB-231 [5]): 4.5 µM
IC50 (A549): 4.2 µM
IC50 (PC-3): 10.4 µM
IC50 (Histone deacetylase): 0.16 µM
IC50 (U-937 [1]): 2.2 µM
IC50 [2]: 25.1 µM

COc1cc(/C=C/C(=O)NO)ccc1OC[C@H](Cc1c[nH]c2ccccc12)NS(=O)(=O)c1c(C(C)C)cc(C(C)C)cc1C(C)C
IC50 (Histone deacetylase): ND(Insoluble)

CC[C@H](C)[C@H](NC(=O)OC(C)(C)C)C(=O)N[C@H](COc1ccc(/C=C/C(=O)NO)cc1OC)Cc1c[nH]c2ccccc12
IC50 (Histone deacetylase): 0.38 µM

COc1cc(/C=C/C(=O)NO)ccc1OC[C@H](Cc1c[nH]c2ccccc12)NC(=O)[C@H](Cc1ccc(O)cc1)NC(=O)OC(C)(C)C
IC50 (Histone deacetylase): 0.32 µM

COc1cc(/C=C/C(=O)NO)ccc1OC[C@H](Cc1c[nH]c2ccccc12)NS(=O)(=O)c1ccc(Cl)cc1
IC50 (Histone deacetylase): 1.47 µM

COc1cc(/C=C/C(=O)NO)ccc1OC[C@H](Cc1c[nH]c2ccccc12)NC(=O)[C@H](Cc1ccccc1)NC(=O)OC(C)(C)C
IC50 (Histone deacetylase): 0.62 µM

COc1cc(/C=C/C(=O)NO)ccc1OC[C@H](Cc1c[nH]c2ccccc12)NS(=O)(=O)c1ccc(F)cc1
IC50 (Histone deacetylase): 1.06 µM
